From ChEMBL document CHEMBL3872252, “New bithiazolyl hydrazones: Novel synthesis, characterization and antitubercular evaluation” (Bioorg Med Chem Lett, 2017)

Tests used:
[1] = Antitubercular activity against Mycobacterium tuberculosis H37Ra ATCC 25177 dormant stage infected in human THP1 cells measured on day 12 by nitrate reductase assay; assay type: functional, THP-1; conditions: ATCC 25177, 288 h
[2] = Antitubercular activity against Mycobacterium tuberculosis H37Ra ATCC 25177 active stage infected in human THP1 cells measured on day 8 by nitrate reductase assay; assay type: functional, THP-1; conditions: ATCC 25177, 192 h
[3] = Antitubercular activity against Mycobacterium tuberculosis H37Ra ATCC 25177 active stage measured on day 8 by XTT reduction menadione based two-fold dilution assay; assay type: functional; conditions: ATCC 25177, 192 h
Method in brief: (§1)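 M. tuberculosis H37Ra ATCC 25177 was exposed to 0.7–100 μg/mL in two-fold steps (0.7, 1.5, 3.1 … 100). Active stage was read after 8 days and dormant stage after 12 days of incubation. Inhibition was read by XTT reduction menadione assay (XRMA), absorbance 470 nm. MIC90 is the concentration giving ≥90% inhibition (µg/mL).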

[4] = Antitubercular activity against Mycobacterium tuberculosis H37Ra ATCC 25177 dormant stage measured on day 12 by XTT reduction menadione based two-fold dilution assay; assay type: functional; conditions: ATCC 25177, 288 h; method in brief: as §1
[5] = Antitubercular activity against Mycobacterium bovis BCG ATCC 35743 active stage measured on day 8 by nitrate reductase based two-fold dilution assay; assay type: functional, Mycobacterium bovis BCG str. ATCC 35743; conditions: Mycobacterium tuberculosis variant bovis BCG, ATCC 35743, 192 h
[6] = Antitubercular activity against Mycobacterium bovis BCG ATCC 35743 dormant stage measured on day 12 by nitrate reductase based two-fold dilution assay; assay type: functional, Mycobacterium bovis BCG str. ATCC 35743; conditions: Mycobacterium tuberculosis variant bovis BCG, ATCC 35743, 288 h
[7] = Cytotoxicity against human THP1 cells by MTT assay; assay type: toxicity, cell-based, THP-1
[8] = Cytotoxicity against human MCF7 cells by MTT assay; assay type: toxicity, cell-based
[9] = Cytotoxicity against human HCT116 cells by MTT assay; assay type: toxicity, cell-based, HCT-116
[10] = Selectivity index, ratio of GI50 for human MCF7 cells to MIC90 for Mycobacterium tuberculosis H37Ra ATCC 25177 active stage; assay type: toxicity, cell-based; conditions: read-out: Selectivity Index
Method in brief: (§2)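 Cytotoxicity was measured on human MCF-7, HCT116 and THP-1 cells by MTT assay, with paclitaxel as reference. GI50 is the concentration inhibiting 50% of cell growth. The selectivity index is GI50 for the given cell line divided by MIC90 for the given mycobacterial strain and stage.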

[11] = Selectivity index, ratio of GI50 for human MCF7 cells to MIC90 for Mycobacterium tuberculosis H37Ra ATCC 25177 dormant stage; assay type: toxicity, cell-based; conditions: read-out: Selectivity Index
Method in brief: (§3)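 Cytotoxicity was measured on human MCF-7, HCT116 and THP-1 cells by MTT assay, with paclitaxel as reference. The selectivity index is GI50 for the given cell line divided by MIC90 for the given mycobacterial strain and stage.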

[12] = Selectivity index, ratio of GI50 for human MCF7 cells to MIC90 for Mycobacterium bovis BCG ATCC 35743 active stage; assay type: toxicity, cell-based; conditions: read-out: Selectivity Index; method in brief: as §2
[13] = Selectivity index, ratio of GI50 for human MCF7 cells to MIC90 for Mycobacterium bovis BCG ATCC 35743 dormant stage; assay type: toxicity, cell-based; conditions: read-out: Selectivity Index; method in brief: as §3
[14] = Selectivity index, ratio of GI50 for human HCT116 cells to MIC90 for Mycobacterium tuberculosis H37Ra ATCC 25177 active stage; assay type: toxicity, cell-based, HCT-116; conditions: read-out: Selectivity Index; method in brief: as §2
[15] = Selectivity index, ratio of GI50 for human HCT116 cells to MIC90 for Mycobacterium tuberculosis H37Ra ATCC 25177 dormant stage; assay type: toxicity, cell-based, HCT-116; conditions: read-out: Selectivity Index; method in brief: as §3
[16] = Selectivity index, ratio of GI50 for human HCT116 cells to MIC90 for Mycobacterium bovis BCG ATCC 35743 active stage; assay type: toxicity, cell-based, HCT-116; conditions: read-out: Selectivity Index; method in brief: as §2
[17] = Selectivity index, ratio of GI50 for human HCT116 cells to MIC90 for Mycobacterium bovis BCG ATCC 35743 dormant stage; assay type: toxicity, cell-based, HCT-116; conditions: read-out: Selectivity Index; method in brief: as §3
[18] = Selectivity index, ratio of GI50 for human THP1 cells to MIC90 for Mycobacterium tuberculosis H37Ra ATCC 25177 active stage; assay type: toxicity, cell-based, THP-1; conditions: read-out: Selectivity Index; method in brief: as §2
[19] = Selectivity index, ratio of GI50 for human THP1 cells to MIC90 for Mycobacterium tuberculosis H37Ra ATCC 25177 dormant stage; assay type: toxicity, cell-based, THP-1; conditions: read-out: Selectivity Index; method in brief: as §3
[20] = Selectivity index, ratio of GI50 for human THP1 cells to MIC90 for Mycobacterium bovis BCG ATCC 35743 active stage; assay type: toxicity, cell-based, THP-1; conditions: read-out: Selectivity Index; method in brief: as §2
[21] = Selectivity index, ratio of GI50 for human THP1 cells to MIC90 for Mycobacterium bovis BCG ATCC 35743 dormant stage; assay type: toxicity, cell-based, THP-1; conditions: read-out: Selectivity Index; method in brief: as §3
[22] = system: Escherichia coli; test: Growth inhibition of Escherichia coli at 30 ug/ml; assay type: functional; conditions: read-out: GI
[23] = system: Escherichia coli; test: Growth inhibition of Escherichia coli at 10 ug/ml; assay type: functional; conditions: read-out: GI
[24] = system: Escherichia coli; test: Growth inhibition of Escherichia coli at 3 ug/ml; assay type: functional; conditions: read-out: GI
Method in brief: (§4)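 Screened against Gram-negative E. coli and P. aeruginosa and Gram-positive S. aureus and B. subtilis. Compound was tested at 3 µg/ml, and the read-out is percent growth inhibition.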

[25] = system: Pseudomonas aeruginosa; test: Growth inhibition of Pseudomonas aeruginosa at 30 ug/ml; assay type: functional; conditions: read-out: GI
[26] = system: Pseudomonas aeruginosa; test: Growth inhibition of Pseudomonas aeruginosa at 10 ug/ml; assay type: functional; conditions: read-out: GI
[27] = system: Pseudomonas aeruginosa; test: Growth inhibition of Pseudomonas aeruginosa at 3 ug/ml; assay type: functional; conditions: read-out: GI; method in brief: as §4
[28] = system: Staphylococcus aureus; test: Growth inhibition of Staphylococcus aureus at 30 ug/ml; assay type: functional; conditions: read-out: GI
[29] = system: Staphylococcus aureus; test: Growth inhibition of Staphylococcus aureus at 10 ug/ml; assay type: functional; conditions: read-out: GI
[30] = system: Staphylococcus aureus; test: Growth inhibition of Staphylococcus aureus at 3 ug/ml; assay type: functional; conditions: read-out: GI; method in brief: as §4
[31] = system: Bacillus subtilis; test: Growth inhibition of Bacillus subtilis at 30 ug/ml; assay type: functional; conditions: read-out: GI
[32] = system: Bacillus subtilis; test: Growth inhibition of Bacillus subtilis at 10 ug/ml; assay type: functional; conditions: read-out: GI
[33] = system: Bacillus subtilis; test: Growth inhibition of Bacillus subtilis at 3 ug/ml; assay type: functional; conditions: read-out: GI; method in brief: as §4

C/C(=N\Nc1nc(-c2ccc(F)cc2)cs1)c1sc(-c2ccccc2)nc1C
70.7%: inhibition of growth at 3 µg/mL [30]
73.2%: inhibition of growth at 10 µg/mL [26] | inhibition of growth at 30 µg/mL [28]
> 100 µg/mL: MIC90 [1] | MIC90 [2] | IC50 [3] | MIC90 [3] | IC50 [4] | MIC90 [4] | IC50 [5] | MIC90 [5] | IC50 [6] | MIC90 [6] | GI50 ([7]; THP1 cells) | GI90 ([7]; thp-1) | GI50 ([8]; MCF7 cells) | GI90 ([8]; mcf7) | GI50 ([9]; HCT116 cells) | GI90 ([9]; hct-116)
74.7%: inhibition of growth at 30 µg/mL [22]
68.5%: inhibition of growth at 3 µg/mL [33]
1: selectivity ratio [10] | selectivity ratio [11] | selectivity ratio [12] | selectivity ratio [13] | selectivity ratio [14] | selectivity ratio [15] | selectivity ratio [16] | selectivity ratio [17] | selectivity ratio [18] | selectivity ratio [19] | selectivity ratio [20] | selectivity ratio [21]
71.1%: inhibition of growth at 30 µg/mL [31]
74%: inhibition of growth at 10 µg/mL [23] | inhibition of growth at 30 µg/mL [25]
70.2%: inhibition of growth at 10 µg/mL [32]
72.5%: inhibition of growth at 3 µg/mL [24] | inhibition of growth at 10 µg/mL [29]
71.5%: inhibition of growth at 3 µg/mL [27]
